The chains are these.
B1: NELF-E aptamer (parent)
chain: CCCAACGACUGCCGAGCGAGAUUACGCUUGAGCGCCCCACUGAGGAUGCCCACGGGCGAUUGGGGCACGG

One may read the Kd as a measure of binding affinity in units of concentration.

Variants of B1 are the subject of the data set. Description: HiTS-RAP. The conditions noted are these: with NELF-E (Drosophila). The procedure, abridged: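 Kd came from weighted Hill fits to the first binding curve, with intensities normalised to sequencing intensity and averaged per sequence, keeping only fits whose variance was below 1,000,000. That curve was imaged on an Illumina GAIIx flowcell, where sequenced aptamer DNA templates with a T7 promoter and ter site had been transcribed in situ by T7 RNA polymerase and halted by GST-Tus (30 minutes, 37°C). Before each image, clusters equilibrated for 30 minutes at room temperature with NELF-E-mOrange at 0.064 to 1000 nM in HEPES binding buffer.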
Consider CCCAACGACUGCCGAGCGAGAUUACGCUCGAGCGCCCCACUGAGGAUGCCCACGGGCGAUUGGGGCUCGG [U29C A67U], for which the Kd was 5.08 nM.
The same measure for CCCAACGACUGCCGAGCGAGAUUACGCCUGAGCGCCCCACUGAGGAUGCCCACGGGCGGUUGGGGCACGG [U28C A59G]: 113 nM.
With CCCAACGACUGCCGAGCGAGAUUACGCUGGAGCGCGCCACUGAGGAUGCCCACGGGCGAUUGGGGCACGG [U29G C36G], the Kd was determined as 8.06 nM.
The same measure for CCCAACGACUGCCGAGCGAGAUUACGCUGGAGCGCUCCACUGAGGAUGCCCACGGGCGAUUGGGGCACGG [U29G C36U]: 9.64 nM; for CCCAACGACUGCCGAGCGAGAUUACGCUAGAGCGCCCCACUGAGGAUGCCCACGGGCGAUUGGGGCUCGG [U29A A67U]: 5.96 nM; for CCCAACGACUGCCGAGCGAGAUUACGCUGGAGCGCCCCACUGAGGAUGCCCACGGGCGAUUGGGGCUCGG [U29G A67U]: 6.79 nM.
Consider CCCAACGACUGCCGAGCGAGAUUACGCUGGAGCGCCCCACUGAGGAUGCCCACGGGCGAUUGGGGCGCGG [U29G A67G], for which the Kd was 5.86 nM.
As to CCCAACGACUGCCGAGCGAGAUUACGCUAGAGCGCCCCACUGAGGAUGCCCACGGGCGAUUGGGGCACGG [U29A], the Kd was 4.54 nM.
As to CCCAACGACUGCCGAGCGAGAUUACGCUGGAGCGCCCCACUGAGGAUGCCCACGGGCGAUUGGGGCACGG [U29G], the Kd stood at 4.93 nM.
Turning to CCCAACGACUGCCGAGCGAGAUUACGCUCGAGCGCCCCACUGAGGAUGCCCACGGGCGAUUGGGGCACGG [U29C], the Kd turned out to be 4.9 nM.
In the case of CCCAACGACUGCCGAGCGAGAUUACUCUUGAGCGCCCCACGGAGGAUGCCCACGGGCGAUUGGGGCACGG [G26U U41G], the Kd was 6.71 nM.
With CCCAACGACUGCCGAGCGAGAUUACGCUGGAGCGCCCCACUGAGGAUGCCCACGGGCGUUUGGGGCACGG [U29G A59U], the Kd stood at 23.9 nM.
Consider CCCAACGACUGCCGAGCGAGAUUACGCUGGAGCGCCCCACUGAGGAUGCCCACGGGCGGUUGGGGCACGG [U29G A59G], for which the dissociation constant Kd is 50.9 nM.
Turning to CCCAACGACUGCCGAGCGAGAUUACGCUAGAGCGCCUCACUGAGGAUGCCCACGGGCGAUUGGGGCACGG [U29A C37U], the Kd turned out to be 7.5 nM.
For the variant CCCAACGACUGCCGAGCGAGAUUACGCUAGUGCGCCCCACUGAGGAUGCCCACGGGCGAUUGGGGCACGG [U29A A31U], the Kd stood at 4.6 nM.
To CCCAACGACUGCCGAGCGAGAUUACGCUAGGGCGCCCCACUGAGGAUGCCCACGGGCGAUUGGGGCACGG [U29A A31G] belongs 5.67 nM; to CCCAACGACUGCCGAGCGAGAUUACGCUCGAGCGCCCCACUGAGGAUGCCCACGGGCGAUAGGGGCACGG [U29C U61A], 38 nM; to CCCAACGACUGCCGAGCGAGAUUACGCUGGAGCGCCCCACUGAGGAUGCCCUCGGGCGAUUGGGGCACGG [U29G A52U], 15.5 nM.
Regarding CCCAACGACUGCCGAGCGAGAUUACGCUGGAGCGCCCCACUGAGGAUGCCCGCGGGCGAUUGGGGCACGG [U29G A52G], the Kd was 4.39 nM.
For the variant CCCAACGACUGCCGAGCGAGAUUACGCUAGAGCGCCCCUCUGAGGAUGCCCACGGGCGAUUGGGGCACGG [U29A A39U], the Kd is 20.9 nM.
In the case of CCCAACGACUGCCGAGCGAGAUUACGCUAGAGCGCCCCGCUGAGGAUGCCCACGGGCGAUUGGGGCACGG [U29A A39G], the Kd was 5.71 nM.
Turning to CCCAACGACUGCCGAGCGAGAUUACGCUAGAGCGCCCCACCGAGGAUGCCCACGGGCGAUUGGGGCACGG [U29A U41C], the Kd was found to be 79.2 nM.
On to CCCAACGACUGCCGAGCGAGAUUACGCUAGAGCGCCCCACGGAGGAUGCCCACGGGCGAUUGGGGCACGG [U29A U41G], for which the Kd stood at 6.07 nM.
CCCAACGACUGCCGAGCGAGAUUACGCUAGAGCGCCCCACUGAGGAUGCCCAUGGGCGAUUGGGGCACGG [U29A C53U]: the Kd stood at 5.35 nM.
To CCCAACGACUGCCGAGCGAGAUUACGCUCGAGCGCCCCACUGUGGAUGCCCACGGGCGAUUGGGGCACGG [U29C A43U] belongs 43.4 nM.
Turning to CCCAACGACUGCCGAGCGAGAUUACGCCUGAGCGCCCCACUGAGGAUGCCCACGGGCGAUAGGGGCACGG [U28C U61A], the equilibrium dissociation constant (Kd) was 43.5 nM.
To CCCAACGACUGCCGAGCGAGAUUACGCUGGAGCGCCCCAGUGAGGAUGCCCACGGGCGAUUGGGGCACGG [U29G C40G] belongs 5.85 nM; to CCCAACGACUGCCGAGCGAGAUUACUGUUGAGCGCCCCACUGAGGAUGCCCACGGGCGAUUGGGGCACGG [G26U C27G], 4.95 nM.
Consider CCCAACGACUGCCGAGCGAGAUUACUCUUGAGCGCCCCACUGAGGAUGCCCACGGGCGAUUGGGGCACGG [G26U], for which the Kd amounted to 5.53 nM.
For CCCAACGACUGCCGAGCGAGAUUACCCUUGAGCGCCCCACUGAGGAUGCCCACGGGCGAUUGGGGCACGG [G26C], the Kd turned out to be 13.8 nM.
Turning to CCCAACGACUGCCGAGCGAGAUUACACUUGAGCGCCCCACUGAGGAUGCCCACGGGCGAUUGGGGCACGG [G26A], the equilibrium dissociation constant (Kd) was determined as 4.05 nM.
Consider CCCAACGACUGCCGAGCGAGAUUACACUUGAGCGCCCCACGGAGGAUGCCCACGGGCGAUUGGGGCACGG [G26A U41G], for which the Kd worked out at 4.19 nM.
For the variant CCCAACGACUGCCGAGCGAGAUUACGCUGGAGCGCCCCACUGGGGAUGCCCACGGGCGAUUGGGGCACGG [U29G A43G], the Kd is 14 nM.
On to CCCAACGACUGCCGAGCGAGAUUACGCUGGAGCGCCCCACUGUGGAUGCCCACGGGCGAUUGGGGCACGG [U29G A43U], for which the Kd turned out to be 44 nM.
Consider CCCAACGACUGCCGAGCGAGAUUACGCUCGAGCGCUCCACUGAGGAUGCCCACGGGCGAUUGGGGCACGG [U29C C36U], for which the Kd came out at 6 nM.
For the variant CCCAACGACUGCCGAGCGAGAUUACGCUGGAGCGCCCUACUGAGGAUGCCCACGGGCGAUUGGGGCACGG [U29G C38U], the Kd was determined as 8.13 nM.
For CCCAACGACUGCCGAGCGAGAUUACGCGUGAGCGCCCCACUGAGGAUGCCCACGGGCGAUUGGGGCACGG [U28G], the dissociation constant Kd turned out to be 6.24 nM.
To CCCAACGACUGCCGAGCGAGAUUACGCAUGAGCGCCCCACUGAGGAUGCCCACGGGCGAUUGGGGCACGG [U28A] belongs 4.43 nM; to CCCAACGACUGCCGAGCGAGAUUACGCCUGAGCGCCCCACUGAGGAUGCCCACGGGCGAUUGGGGCACGG [U28C], 8.26 nM.
